# KCNQ1 act = potentiators or activators of human KCNQ1 potassium channel; actives 0.35% (n = 310,000); CHO-K1 KCNQ1, thallium flux FluxOR fluorescence; active compounds read high; B-score at 10 µM; P51787;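 active = fluorescence ratio B-score, a plate-corrected score, at least three library SD, with initial intensity B-score within 5 SD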
#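 Schedule – 37 °C overnight plating, 90-min dark dye load, 20-min compound pretreatment · System – stable KCNQ1 CHO-K1 line · Probe or stimulus – thallium- and potassium-containing depolarizing buffer · Measured by – kinetic FluxOR fluorescence, 10 s baseline plus 110 s post-stimulus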
# hERG protect = hERG (human) protection from proarrhythmic block. Q12809. CHO-hERG, FluxOR thallium flux, dofetilide IC70 present. activation (rescue from dofetilide block), less the hit threshold, % at 10 µM. actives 0.51% (n = 310,000). AID 1511;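 active = activation above the mean of controls blocked by dofetilide plus 5 SD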;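 note: thallium influx through hERG after potassium depolarization seen as dye fluorescence rise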
# Target sequence (Q12809 whole entry, looked up): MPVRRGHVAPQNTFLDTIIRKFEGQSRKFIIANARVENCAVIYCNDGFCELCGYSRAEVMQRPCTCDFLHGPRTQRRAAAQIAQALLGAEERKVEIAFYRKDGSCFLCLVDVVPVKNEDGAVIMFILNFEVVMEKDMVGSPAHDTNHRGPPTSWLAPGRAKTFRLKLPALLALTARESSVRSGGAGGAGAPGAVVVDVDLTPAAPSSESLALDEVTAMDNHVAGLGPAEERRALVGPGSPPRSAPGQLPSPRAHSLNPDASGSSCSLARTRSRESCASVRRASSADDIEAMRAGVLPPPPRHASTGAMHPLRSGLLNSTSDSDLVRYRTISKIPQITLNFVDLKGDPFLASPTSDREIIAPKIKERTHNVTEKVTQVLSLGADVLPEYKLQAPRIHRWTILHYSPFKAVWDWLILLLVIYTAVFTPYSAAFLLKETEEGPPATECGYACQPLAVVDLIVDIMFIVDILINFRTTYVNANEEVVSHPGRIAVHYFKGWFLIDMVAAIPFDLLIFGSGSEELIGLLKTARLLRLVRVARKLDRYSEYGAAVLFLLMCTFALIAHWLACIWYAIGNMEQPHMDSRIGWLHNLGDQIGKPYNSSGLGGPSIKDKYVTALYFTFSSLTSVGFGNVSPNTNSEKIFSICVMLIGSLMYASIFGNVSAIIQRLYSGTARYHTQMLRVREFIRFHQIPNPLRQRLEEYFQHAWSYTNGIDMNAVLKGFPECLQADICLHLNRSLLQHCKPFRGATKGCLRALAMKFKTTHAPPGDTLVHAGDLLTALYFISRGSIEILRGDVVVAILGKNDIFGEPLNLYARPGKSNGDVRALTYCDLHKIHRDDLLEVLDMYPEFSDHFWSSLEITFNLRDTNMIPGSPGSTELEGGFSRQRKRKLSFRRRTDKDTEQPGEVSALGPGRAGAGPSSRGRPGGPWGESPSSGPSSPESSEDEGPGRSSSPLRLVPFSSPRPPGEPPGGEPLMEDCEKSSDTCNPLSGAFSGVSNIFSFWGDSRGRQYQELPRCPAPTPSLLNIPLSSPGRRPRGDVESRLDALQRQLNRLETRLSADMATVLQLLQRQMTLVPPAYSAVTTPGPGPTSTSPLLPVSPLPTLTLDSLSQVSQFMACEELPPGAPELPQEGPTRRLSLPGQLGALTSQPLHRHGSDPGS
# KCNQ1 block = human KCNQ1 channel inhibition; P51787; AID 2642; CHO-K1 KCNQ1, FluxOR thallium flux fluorescence; active compounds read high; B-score at 10 µM; actives 1.3% (n = 310,000);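 active = compounds whose thallium flux B-score, printed positive for inhibition, exceeds three library SD while starting fluorescence stays within three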;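 note: channel opened by potassium depolarization with thallium stimulus after 20 min compound exposure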
# KCNK9 block = blocks the human KCNK9 two-pore domain potassium channel. Q9NPC2. HEK293 KCNK9, FluxOR thallium flux fluorescence; active compounds read low. B-score at 10 µM. actives 1.2% (n = 310,000). AID 488922;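 active = ratio B-score over 3 SD below the library mean, with starting fluorescence within 5 SD of its mean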;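 note: negative B-score means less thallium flux so channel inhibition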
# KCNK3 inh = human KCNK3 channel inhibition, primary screen | O14649 | CHO-KCNK3 thallium flux, FluxOR fluorescence; active compounds read low | B-score at 10 µM | actives 0.84% (n = 340,000) | AID 602410;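 active = B-score under library mean minus 4 SD, starting fluorescence ratio at most library mean plus 5 SD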;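 note: more negative B-score means stronger inhibition of thallium flux through KCNK3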
# Cl transport mod = KCC2 (human) Cl- transport modulation. AID 1456. B-score of Tl+ flux slope (higher = more flux/activation; lower = inhibition) at 10 µM. actives 2.2% (n = 190,000). KCC2 cells, thallium flux FluoZin-2 fluorescence. Q9H2X9;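 active = thallium flux slope and its plate-corrected score both differing from the plate sample mean at a set confidence after two filtering rounds, in either direction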;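 note: slope of fluorescence scaled to starting intensity during 10 to 20 s after thallium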
# KCC2 secondary = confirmation of human KCC2 transport modulators. shares compounds with Cl transport mod. HEK293-KCC2, thallium flux, FluoZin2 fluorescence; active compounds read high. normalised thallium flux (F/F0 slope) at 10 µM. actives 15% (n = 3,700);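 active = thallium flux slope above the same plate's solvent-only control mean plus 3 SD; inconclusive = the two replicate wells disagree; inactive = no significant difference from solvent-only control wells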
# KCC2 bumet counter = thallium flux despite bumetanide block in KCC2 cells, secondary assay 3. actives 49% (n = 3,700). normalized thallium flux at 10 µM. shares compounds with Cl transport mod. HEK293-KCC2 + bumetanide/ouabain, thallium flux FluoZin2; active compounds read high. AID 1714;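 active = thallium entry rate above the same plate's blocked-transporter control wells by more than 3 SD; inconclusive = the two repeat wells disagree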;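 note: raw slope of fluorescence over initial fluorescence between 10 and 20 s after thallium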
# KCC2 secondary2 = confirmation of human KCC2 transport modulators; shares compounds with Cl transport mod; HEK293-KCC2, thallium flux FluoZin2 fluorescence; actives lie on both sides; F/F0 rise rate, 10–20 s post-thallium; normalized thallium flux at 10 µM; actives 23% (n = 3,700);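 active = thallium flux slope more than 3 SD above or below the plate's solvent-only control mean, mostly below; inconclusive = the two repeat wells disagreed; inactive = no significant shift from solvent-only controls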;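 note: raw slope with 0.1% DMSO as baseline and bumetanide as block control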
# HEK counter1 = counter-screen for KCC2 modulators: effect in parental HEK293 cells; shares compounds with Cl transport mod; thallium flux FluoZin2, ouabain; baseline-ratio fluorescence slope, 10–20 s after thallium; thallium flux rate (normalised fluorescence) at 10 µM; actives 46% (n = 3,700);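 active = thallium flux rate significantly above the same plate's solvent-only control wells, beyond their mean plus 3 SD; inconclusive = the two replicate wells gave conflicting results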
# KCC2 ouabain = modulates human KCC2 on retest with ouabain; shares compounds with Cl transport mod; HEK293-KCC2, thallium flux FluoZin2 fluorescence; bidirectional: low = inhibitor, high = activator; raw Tl+ flux slope (below DMSO = inhibition, above = activation) at 10 µM; actives 48% (n = 3,700); AID 1717;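 active = thallium flux slope beyond 3 SD from same-plate DMSO control mean in most replicates, usually higher, sometimes lower; inconclusive = repeat tests gave conflicting results; inactive = no significant difference from controls in most replicates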;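 note: slope of initial-normalized fluorescence between seconds 10 and 20 after thallium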
# HEK counter2 = acts in parental HEK cells, second KCC2 counter-screen; shares compounds with Cl transport mod; HEK293 parental, thallium flux FluoZin-2 fluorescence slope; thallium flux slope at 10 µM; actives 33% (n = 3,700); AID 1718;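 active = thallium flux slope above the same plate's solvent-control mean plus 3 SD in both duplicate wells; inconclusive = duplicate wells that disagreed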;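 note: run without ouabain in cells lacking the KCC2 cotransporter; slope of fluorescence scaled to its starting value between 10 and 20 s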
# An asterisk follows results filed as active; i = inactive; ? = inconclusive; . = no result given. A selection: hits, their analogues and other compounds. The true share with any hit is near 4.1%.
SMILES,KCNQ1 act,hERG protect,KCNQ1 block,KCNK9 block,KCNK3 inh,Cl transport mod,KCC2 secondary,KCC2 bumet counter,KCC2 secondary2,HEK counter1,KCC2 ouabain,HEK counter2
Cc1noc(C)c1NC(=O)N(C)C[C@H]1Oc2ccc(NC(=O)C3CC3)cc2C(=O)N([C@H](C)CO)C[C@@H]1C,.,.,.,.,i,.,.,.,.,.,.,.
CCOc1cccc(N2CCN(CCNC(=O)Nc3ccc(C)cc3)CC2)c1C,i,-11.8,i,i,i,.,.,.,.,.,.,.
C=CCNC(=S)N/N=C(\C)c1cccc(OC)c1,i,-4.1,i,i,i,4.86*,0.0126*,0.0426*,0.0317,0.015*,0.0255,0.0119*
CCOC(=O)C1CCN(CCCSc2ccccc2)CC1,i,0.4,i,i,i,.,.,.,.,.,.,.
CN(C(=O)CSc1ncnc2sc(-c3ccccc3)cc12)C1CCS(=O)(=O)C1 (configuration not stated),77*,49.0*,i,i,i,138*,0.00768,0.107*,0.108*,0.115*,0.102*,0.114*
Cc1ccc2c(C)cc(=S)[nH]c2c1,i,-7.8,i,i,i,28.8*,0.0079,0.0197*,0.0363,0.024*,0.0301*,0.021*
N#CCCn1cc(/C=C/C(=O)O)c(-c2ccc(F)cc2)n1,i,-5.2,i,i,i,-0.77,.,.,.,.,.,.
CC(Sc1nnc(C2CC2)n1N)C(=O)NC1CCCCC1C (configuration not stated),i,-9.8,i,i,i,.,.,.,.,.,.,.
Cc1ccc(-n2nc(C(=O)O)cc2-c2ccc(Cl)cc2)cc1,i,-4.0,i,i,i,-3.7*,0.0093,0.00663,0.0357,0.00392,0.0171*,0.011
Cc1ccc(OCC(=O)Nc2nnc(S(=O)(=O)N3CCC(C)CC3)s2)cc1,i,-9.0,i,i,i,.,.,.,.,.,.,.
Nc1ccc2c(c1)ncn2CCCn1cnc2cc(N)ccc21,i,0.0,i,i,i,.,0.00754,0.00458,?,0.00754,0.0185,0.0106
Cc1ccc(C(=O)NNC(=O)CSc2nnc3c(n2)[nH]c2ccc(C)cc23)cc1,i,1.3,i,i,i,5.39*,0.00647,0.00432,0.0315,0.00727,0.0185,0.0106
COc1cc2c(-c3ccccc3)c(C)oc2cc1/C=N/NC(N)=S,i,-0.7,i,i,i,.,.,.,.,.,.,.
O=C(NC(=S)Nc1ccc(Cl)cn1)C(c1ccccc1)c1ccccc1,i,-4.7,i,i,i,.,.,.,.,.,.,.
CC1Cc2ccccc2N1C(=O)CSc1ncc(-c2ccc(F)cc2)n1C (configuration not stated),i,-11.3,i,i,i,-4.17*,0.00551,0.00359,0.0239*,0.00601*,0.0132*,?
Cc1ccc(C(=O)Nc2ccc3c(c2)OCO3)cc1S(=O)(=O)N1CCCC1,i,-4.3,i,i,i,.,.,.,.,.,.,.
S=C(Nc1cccc(Cl)c1)NC1CC2CCCC(C1)N2C1CCCC1 (configuration not stated),i,-12.4,i,i,i,0.531,.,.,.,.,.,.
O=C(Cn1cnc2c(NCc3ccccc3)ncnc21)NCCc1cc2ccccc2[nH]1,.,.,.,.,i,.,.,.,.,.,.,.

# Assay outcomes from PubChem.
